BindingDB's records for doi:10.1016/j.bmcl.2019.08.010 (Stanford University, 2019)

Biological target: T1, Uridine-cytidine kinase 2 (Homo sapiens, UniProt Q9BZX2)
T1 sequence (Q9BZX2 whole entry): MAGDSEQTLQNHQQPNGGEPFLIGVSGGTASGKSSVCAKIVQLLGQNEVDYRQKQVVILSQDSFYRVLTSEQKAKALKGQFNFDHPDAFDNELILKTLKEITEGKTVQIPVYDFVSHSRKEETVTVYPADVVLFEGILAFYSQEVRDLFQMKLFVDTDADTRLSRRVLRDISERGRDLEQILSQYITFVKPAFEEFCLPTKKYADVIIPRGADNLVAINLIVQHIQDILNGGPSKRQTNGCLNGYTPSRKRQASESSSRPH
Assay: Inhibition of C-terminally His6-tagged human UCK2 expressed in Escherichia coli BL21(DE3) cells incubated for 15 mins before ATP addition and measured after 60 mins by ADP-Glo kinase assay
How it was run: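 His6-tagged UCK2 (C-terminal tag), purified by Ni-NTA then ion exchange; UCK2 phosphorylates uridine with ATP and ADP-Glo measures the ADP formed, after depleting leftover ATP, as luciferase luminescence. Run in 1536-well format with 0.5 mg/mL BSA, DMSO up to 3%. Primary screen at 33 μM with hit cut-off of 3 SD of the negative control. Confirmation used 8 half-log concentrations, 0.05–167 µM.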

Structure (SMILES): Cc1ccccc1NC(=O)CSCn1[nH]nc2c(=O)nc(Cc3ccc(F)cc3)nc1-2
- IC50: 137 µM
